Measurements from article PMC6294321 (Molecular cell, 2018).
One block for each molecule: values may come before it. Where no end group is shown, it is not given here.

Assays:
[1] = biological target: GST-KLHDC2 R241K (kelch repeat domain) (human) (UniProt Q9Y2U9); test: AlphaScreen or HTRF
[2] = biological target: GST-KLHDC2 (kelch repeat domain, amino acid 1-362) (human) (UniProt Q9Y2U9); test: AlphaScreen or HTRF
[3] = biological target: T1, GST-tagged KLHDC2 (kelch repeat domain, WT) (Homo sapiens, UniProt Q9Y2U9); test: AlphaScreen competition assay, wild type KLHDC2; format: binding; conditions: USP1 vs SelK 8 aa peptide
T1 sequence (Q9Y2U9 1-362): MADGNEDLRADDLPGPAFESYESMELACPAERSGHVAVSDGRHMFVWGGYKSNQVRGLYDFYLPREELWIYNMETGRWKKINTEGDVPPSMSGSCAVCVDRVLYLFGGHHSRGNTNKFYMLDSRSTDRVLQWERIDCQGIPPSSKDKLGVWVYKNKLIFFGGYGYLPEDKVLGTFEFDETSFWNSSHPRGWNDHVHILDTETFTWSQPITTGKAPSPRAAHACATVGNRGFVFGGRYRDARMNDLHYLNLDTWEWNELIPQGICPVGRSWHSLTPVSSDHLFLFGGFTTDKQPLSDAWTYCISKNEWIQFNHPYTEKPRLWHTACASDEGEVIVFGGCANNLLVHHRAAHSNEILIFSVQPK
Outline: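 Human KLHDC2 kelch domain (aa 1–362), GST-tagged, was expressed in baculovirus-infected Hi5 cells. It was purified by glutathione agarose, Q Sepharose and Superdex-200. The assay used 0.12 nM protein on anti-GST acceptor beads and 1.7 nM biotinylated 12 aa SelK peptide on streptavidin donor beads, 5 μg/ml beads. Buffer: HEPES pH 7.5, NaCl, TCEP, Tween-20, BSA. Competitor peptides ran 2 nM–3 mM, in triplicate; IC50 by non-linear fitting.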

[4] = biological target: T2, GST-KLHDC2 (kelch repeat domain, amino acid 1-362) (human, UniProt Q9Y2U9 1-362); test: BLI
T2 sequence (looked up): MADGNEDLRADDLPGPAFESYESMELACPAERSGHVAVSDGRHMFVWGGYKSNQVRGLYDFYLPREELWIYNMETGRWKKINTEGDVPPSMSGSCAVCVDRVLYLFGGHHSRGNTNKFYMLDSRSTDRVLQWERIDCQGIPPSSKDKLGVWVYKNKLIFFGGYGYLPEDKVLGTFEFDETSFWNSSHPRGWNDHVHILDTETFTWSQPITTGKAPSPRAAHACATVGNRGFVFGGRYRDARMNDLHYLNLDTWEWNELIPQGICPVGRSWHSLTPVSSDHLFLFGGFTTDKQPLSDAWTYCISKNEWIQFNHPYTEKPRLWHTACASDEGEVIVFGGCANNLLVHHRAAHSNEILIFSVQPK

[5] = biological target: T3, GST-KLHDC2 R241K (kelch repeat domain) (human, UniProt Q9Y2U9 1-362, R241K); test: AlphaScreen or HTRF
T3 sequence (looked up): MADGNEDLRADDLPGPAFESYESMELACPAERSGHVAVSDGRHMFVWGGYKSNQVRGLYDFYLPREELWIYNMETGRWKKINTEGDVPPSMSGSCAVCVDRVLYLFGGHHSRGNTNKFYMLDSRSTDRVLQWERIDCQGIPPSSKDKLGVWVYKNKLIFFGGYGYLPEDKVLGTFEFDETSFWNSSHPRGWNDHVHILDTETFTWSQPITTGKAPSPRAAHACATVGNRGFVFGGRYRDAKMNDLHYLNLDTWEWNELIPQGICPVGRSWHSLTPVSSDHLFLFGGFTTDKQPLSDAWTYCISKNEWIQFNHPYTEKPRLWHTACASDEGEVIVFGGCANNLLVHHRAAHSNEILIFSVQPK

[6] = biological target: T2, GST-KLHDC2 (kelch repeat domain, amino …); test: AlphaScreen or HTRF

IC50 [1]: 62600 nM
IC50 [2]: 69.5 nM
Molecule: 8 aa USP1-NTD C-end degron peptide

fold lower potency/affinity vs SelK [3]: about 7 fold
Molecule: EAIGLLGG-OH [USP1-NTD degron peptide]

Kd [2]: 360000 nM
Molecule: diglycine (2 aa SelK degron peptide, label-free)

Kd [4]: ~4 nM
Molecule: LRGPSPPPMAGG (peptide, UniProt Q9Y6D0 80-91, looked up, also: biotin, position not given here) [biotinylated 12 aa SelK degron peptide]

IC50 [5]: 5900 nM
Molecule: SPPPMAGG (peptide, UniProt Q9Y6D0 84-91, looked up) [8 aa SelK C-end degron peptide (label-free, wild type)]

IC50 [6]: ~3 nM
Molecule: LRGPSPPPMAGG (peptide, UniProt Q9Y6D0 80-91, looked up) [12 aa SelK degron peptide (label-free)]

binding result [6]: binds
Molecule: PPMAGG (peptide, UniProt Q9Y6D0 86-91, looked up) [6 aa SelK degron peptide (label-free)]

fold decrease in affinity against the unmodified 8 aa peptide [6]: ~1000 fold
Molecule: SPPPMAGG-NH2 (peptide, UniProt Q9Y6D0 84-91, looked up) [8 aa SelK degron peptide, C-terminally amidated]
